Assay results from publication PMC9069315 (Acta Pharmaceutica Sinica. B, 2021).
Residue numbers refer to the chain shown, from its start. Where “and” joins values, the source holds several entries; their conditions need not be identical. Equal entries are not always repeated.

What was measured:
σ2 receptor [1] = molecular target: T1, σ2 receptor (Rattus norvegicus, UniProt Q5U3Y7); assay: Micro-PET/CT imaging in Sprague-Dawley rats; type: in vivo; conditions: SD rats, CM398 10 μmol/kg 5 min before tracer, after 30 min
T1 sequence (Q5U3Y7 1-176): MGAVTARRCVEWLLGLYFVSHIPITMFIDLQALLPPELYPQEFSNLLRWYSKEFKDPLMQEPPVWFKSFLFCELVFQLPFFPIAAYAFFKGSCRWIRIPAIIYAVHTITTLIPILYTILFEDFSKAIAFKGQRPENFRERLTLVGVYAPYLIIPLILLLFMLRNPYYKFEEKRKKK
In short: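 Male SD rats (200 ± 10 g, 6–7 weeks) were injected intravenously with radiotracer, and a dynamic 120-min micro-PET/CT scan followed. Scans were run at baseline or with CM398 (10 μmol/kg) blocking. Whole-brain and regional time–activity curves were expressed as SUV, n = 3 per condition for whole brain; images were summed over 30–45 min.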

σ2 receptors [2] = molecular target: T2, σ2 receptors (Mus musculus, UniProt Q8VD00); assay: Blocking experiments in male ICR mice; type: in vivo; conditions: 30 min p.i.
T2 sequence (Q8VD00 1-176): T1 sequence (Q5U3Y7 1-176) with V4L, T5A, M26L, L33V, F71L, V105A, I118L, I127V, N136S, F169Y
In short: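 Male ICR mice (20 ± 2 g, 4–5 weeks) were pre-dosed 5 min before about 280 kBq of radiotracer, with either unlabeled compound (0.1 mL, 3 μmol/kg) or CM398 (0.1 mL; 3, 5, 10 or 20 μmol/kg). Tissues were taken at 30 min p.i. Brain uptake (% ID/g) and brain-to-blood ratio were compared with unblocked controls.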

[3] = Biodistribution in male ICR mice; type: in vivo, mouse; conditions: i.v.
In short: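 Male ICR mice (20 ± 2 g, 4–5 weeks) received the radiotracer, and tissues were sampled at the listed times after injection. Uptake is given as percentage of injected dose per gram of tissue (% ID/g), as means ± SD, n = 5.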

[4] = In vivo metabolic stability in ICR mice; parameters: species or system mouse; conditions: 30 min after injection, radio-HPLC
In short: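 ICR mice were injected with radiotracer (0.2 mL, 33.3 MBq). Brain and pancreas were dissected at 30 min, processed, and analysed by radio-HPLC for the intact-tracer fraction versus radioactive metabolites.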

P-glycoprotein (P-gp) = P-glycoprotein (P-gp) (Mus musculus, UniProt P21447); assay: Effect of P-gp on brain uptake; type: in vivo; conditions: male ICR mice
In short: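 Male ICR mice (20 ± 2 g, 4–5 weeks) were given the P-gp inhibitor cyclosporine A 60 min before the radioligand. Radioactivity in brain and blood was measured and the brain-to-blood ratio derived, n = 5–8 per group, means ± SD. Groups were compared by independent two-tailed Student's t test.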

[5] = In vitro stability in saline and mouse serum; type: in vitro ADME; conditions: 2 h
σ2 receptors [6] = molecular target: T2, σ2 receptors; assay: Ex vivo autoradiography in mouse brain; conditions: baseline, 30 min p.i., male ICR mice
σ2 receptor [7] = molecular target: T1, σ2 receptor; conditions: cited from earlier work
[8] = CM398 5 μmol/kg 5 min before tracer
[9] = unlabeled compound 3 μmol/kg 5 min before tracer
[10] = cyclosporine A 60 min before tracer, 2 min p.i., P < 0.05

P-glycoprotein (P-gp), sequence (P21447 whole entry): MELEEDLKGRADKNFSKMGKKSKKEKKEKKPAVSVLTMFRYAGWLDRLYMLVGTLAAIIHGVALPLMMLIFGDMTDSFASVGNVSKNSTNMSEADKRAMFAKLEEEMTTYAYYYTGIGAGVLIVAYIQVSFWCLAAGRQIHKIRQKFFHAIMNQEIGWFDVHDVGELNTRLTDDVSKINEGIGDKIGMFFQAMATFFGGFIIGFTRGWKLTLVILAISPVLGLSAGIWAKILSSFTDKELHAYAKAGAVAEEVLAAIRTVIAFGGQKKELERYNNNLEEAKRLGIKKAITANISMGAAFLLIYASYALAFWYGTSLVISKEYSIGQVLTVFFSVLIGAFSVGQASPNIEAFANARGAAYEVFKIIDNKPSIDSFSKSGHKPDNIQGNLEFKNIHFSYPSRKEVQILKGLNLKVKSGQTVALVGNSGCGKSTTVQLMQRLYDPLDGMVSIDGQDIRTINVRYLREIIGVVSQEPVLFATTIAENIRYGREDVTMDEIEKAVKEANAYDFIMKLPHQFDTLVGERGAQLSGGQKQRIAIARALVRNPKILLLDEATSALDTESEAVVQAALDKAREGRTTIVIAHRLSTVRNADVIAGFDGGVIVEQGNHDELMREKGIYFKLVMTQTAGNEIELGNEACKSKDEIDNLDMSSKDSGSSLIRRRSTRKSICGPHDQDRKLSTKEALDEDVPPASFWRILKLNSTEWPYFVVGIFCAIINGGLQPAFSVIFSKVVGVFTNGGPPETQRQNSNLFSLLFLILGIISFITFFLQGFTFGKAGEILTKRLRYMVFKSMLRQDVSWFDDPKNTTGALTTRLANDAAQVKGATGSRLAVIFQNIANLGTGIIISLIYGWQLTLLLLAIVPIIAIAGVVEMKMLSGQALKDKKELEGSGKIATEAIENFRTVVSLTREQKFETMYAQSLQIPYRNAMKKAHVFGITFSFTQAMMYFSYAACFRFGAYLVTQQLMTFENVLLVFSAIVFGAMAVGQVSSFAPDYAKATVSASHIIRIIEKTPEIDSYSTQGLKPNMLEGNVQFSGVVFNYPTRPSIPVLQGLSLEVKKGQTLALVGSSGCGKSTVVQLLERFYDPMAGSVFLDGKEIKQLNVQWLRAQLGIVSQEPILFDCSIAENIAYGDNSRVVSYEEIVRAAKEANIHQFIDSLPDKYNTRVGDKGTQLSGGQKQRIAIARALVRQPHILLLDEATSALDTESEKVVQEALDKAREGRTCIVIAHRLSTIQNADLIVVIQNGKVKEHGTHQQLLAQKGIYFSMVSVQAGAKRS

Reduction of radiotracer accumulation in the whole-brain (micro-PET) (σ2 receptor [1]): > 60% | Blocking effect of CM398 (5 μmol/kg), Brain (σ2 receptors [2]; [8]): 39% | Blocking effect of CM398 (5 μmol/kg), Brain/Blood (σ2 receptors [2]; [8]): 75% | Self-blocking effect, Brain (σ2 receptors [2]; [9]): 58% | Self-blocking effect, Brain/Blood (σ2 receptors [2]; [9]): 90% | Blood uptake ([3]; 2 min p.i.): 2.39 ± 0.36 % ID/g | Bone uptake ([3]; 2 min p.i.): 2.59 ± 0.66 % ID/g | Brain uptake ([3]; 2 min p.i.): 4.44 ± 0.59 % ID/g | Brain/Blood ratio ([3]; 2 min p.i.): 1.87 ± 0.13 | Heart uptake ([3]; 2 min p.i.): 21.57 ± 1.58 % ID/g | Kidney uptake ([3]; 2 min p.i.): 18.89 ± 2.48 % ID/g | Liver uptake ([3]; 2 min p.i.): 3.24 ± 0.67 % ID/g | Lung uptake ([3]; 2 min p.i.): 108.47 ± 20.11 % ID/g | Muscle uptake ([3]; 2 min p.i.): 4.38 ± 0.99 % ID/g | Pancreas uptake ([3]; 2 min p.i.): 8.74 ± 0.29 % ID/g | Small intestine uptake ([3]; 2 min p.i.): 6.21 ± 0.81 % ID/organ | Spleen uptake ([3]; 2 min p.i.): 5.01 ± 1.80 % ID/g | Stomach uptake ([3]; 2 min p.i.): 1.21 ± 0.14 % ID/organ | Blood uptake ([3]; 15 min p.i.): 0.70 ± 0.08 % ID/g | Bone uptake ([3]; 15 min p.i.): 3.02 ± 0.45 % ID/g | Brain uptake ([3]; 15 min p.i.): 4.95 ± 0.36 % ID/g | Brain/Blood ratio ([3]; 15 min p.i.): 7.2 and 7.21 ± 1.36 | Heart uptake ([3]; 15 min p.i.): 11.23 ± 0.91 % ID/g | Kidney uptake ([3]; 15 min p.i.): 18.40 ± 2.45 % ID/g | Liver uptake ([3]; 15 min p.i.): 6.13 ± 0.94 % ID/g | Lung uptake ([3]; 15 min p.i.): 36.37 ± 6.47 % ID/g | Muscle uptake ([3]; 15 min p.i.): 3.74 ± 0.33 % ID/g | Pancreas uptake ([3]; 15 min p.i.): 12.75 ± 2.12 % ID/g | Small intestine uptake ([3]; 15 min p.i.): 7.27 ± 0.88 % ID/organ | Spleen uptake ([3]; 15 min p.i.): 7.51 ± 1.17 % ID/g | Stomach uptake ([3]; 15 min p.i.): 1.52 ± 0.19 % ID/organ | Blood uptake ([3]; 30 min p.i.): 0.48 ± 0.08 % ID/g | Bone uptake ([3]; 30 min p.i.): 4.50 ± 0.38 % ID/g | Brain uptake ([3]; 30 min p.i.): 5.04 ± 0.67 % ID/g | Brain/Blood ratio ([3]; 30 min p.i.): 10.6 and 10.57 ± 1.86 and 10.57 | Heart uptake ([3]; 30 min p.i.): 7.55 ± 1.30 % ID/g | Kidney uptake ([3]; 30 min p.i.): 20.61 ± 1.80 % ID/g | Liver uptake ([3]; 30 min p.i.): 8.69 ± 0.44 % ID/g | Lung uptake ([3]; 30 min p.i.): 17.93 ± 2.42 % ID/g | Muscle uptake ([3]; 30 min p.i.): 3.90 ± 0.23 % ID/g | Pancreas uptake ([3]; 30 min p.i.): 18.93 ± 2.95 % ID/g | Small intestine uptake ([3]; 30 min p.i.): 10.80 ± 0.36 % ID/organ | Spleen uptake ([3]; 30 min p.i.): 9.93 ± 1.43 % ID/g | Stomach uptake ([3]; 30 min p.i.): 1.54 ± 0.20 % ID/organ | Blood uptake ([3]; 60 min p.i.): 0.42 ± 0.05 % ID/g | Bone uptake ([3]; 60 min p.i.): 4.64 ± 1.57 % ID/g | Brain uptake ([3]; 60 min p.i.): 4.43 ± 0.39 % ID/g | Brain/Blood ratio ([3]; 60 min p.i.): 10.6 and 10.56 ± 0.83 | Heart uptake ([3]; 60 min p.i.): 3.49 ± 0.62 % ID/g | Kidney uptake ([3]; 60 min p.i.): 17.40 ± 3.97 % ID/g | Liver uptake ([3]; 60 min p.i.): 10.97 ± 0.95 % ID/g | Lung uptake ([3]; 60 min p.i.): 9.95 ± 1.62 % ID/g | Muscle uptake ([3]; 60 min p.i.): 3.01 ± 0.51 % ID/g | Pancreas uptake ([3]; 60 min p.i.): 22.66 ± 3.36 % ID/g | Small intestine uptake ([3]; 60 min p.i.): 10.73 ± 1.27 % ID/organ | Spleen uptake ([3]; 60 min p.i.): 11.35 ± 2.85 % ID/g | Stomach uptake ([3]; 60 min p.i.): 1.39 ± 0.27 % ID/organ | Blood uptake ([3]; 120 min p.i.): 0.42 ± 0.03 % ID/g | Bone uptake ([3]; 120 min p.i.): 5.57 ± 0.53 % ID/g | Brain uptake ([3]; 120 min p.i.): 3.41 ± 0.13 % ID/g | Brain/Blood ratio ([3]; 120 min p.i.): 8.11 ± 0.37 | Heart uptake ([3]; 120 min p.i.): 2.76 ± 0.41 % ID/g | Kidney uptake ([3]; 120 min p.i.): 12.36 ± 0.81 % ID/g | Liver uptake ([3]; 120 min p.i.): 11.9 ± 1.52 % ID/g | Lung uptake ([3]; 120 min p.i.): 7.53 ± 1.07 % ID/g | Muscle uptake ([3]; 120 min p.i.): 3.01 ± 0.27 % ID/g | Pancreas uptake ([3]; 120 min p.i.): 24.21 ± 1.57 % ID/g | Small intestine uptake ([3]; 120 min p.i.): 10.88 ± 0.38 % ID/organ | Spleen uptake ([3]; 120 min p.i.): 10.51 ± 0.37 % ID/g | Stomach uptake ([3]; 120 min p.i.): 1.22 ± 0.13 % ID/organ | Parent compound fraction of radioactivity in brain [4]: ≥ 95% | Parent compound fraction of radioactivity in pancreas ([4]; n = 3): ~10% | Increase in brain-to-blood ratio with cyclosporine A (P-glycoprotein (P-gp); [10]): 35% | Increase in initial brain uptake with cyclosporine A (P-glycoprotein (P-gp); [10]): 49% | Change in blood uptake with cyclosporine A (P-glycoprotein (P-gp); cyclosporine A 60 min before tracer, 2 min p.i., P > 0.05): slight increase without significance | RCP after incubation (in vitro stability) ([5]; mouse serum, 37 °C): > 99% | RCP after incubation (in vitro stability) ([5]; saline, ambient temperature): > 99% | Radioactivity distribution in the mouse brain (ex vivo autoradiography) (σ2 receptors [6]): widely and heterogeneously distributed
Compound: COc1cc2c(cc1OC)CN(CCCCn1ccc3c(OCC[18F])cccc31)C2 [[^18F]9, 1-(4-(5,6-dimethoxyisoindolin-2-yl)butyl)-4-(2-[^18F]fluoroethoxy)-1H-indole]
P-gp substrate (P-glycoprotein (P-gp); cyclosporine A 50 mg/kg 60 min before tracer, 50 mg/kg): moderate P-gp substrates and moderate P-gp substrate and Yes | Ki (σ2 receptor [7]; read-out: Ki (σ2)): 1.79 ± 0.86 nM | Ki (σ1)/Ki (σ2) (σ2 receptor [7]; subtype selectivity): 207
